Reference: ChEMBL document CHEMBL1126031, “1,2,3-trisubstituted cyclopropanes as conformationally restricted peptide isosteres: application to the design and synthesis of novel renin inhibitors” (J Med Chem, 1992)

Columns and labels:
Renin [1] = biological target: T1, Renin (Homo sapiens, UniProt P00797); assay: In vitro inhibition of purified human renin at a pH of 6.0.
T1 sequence (P00797 whole entry): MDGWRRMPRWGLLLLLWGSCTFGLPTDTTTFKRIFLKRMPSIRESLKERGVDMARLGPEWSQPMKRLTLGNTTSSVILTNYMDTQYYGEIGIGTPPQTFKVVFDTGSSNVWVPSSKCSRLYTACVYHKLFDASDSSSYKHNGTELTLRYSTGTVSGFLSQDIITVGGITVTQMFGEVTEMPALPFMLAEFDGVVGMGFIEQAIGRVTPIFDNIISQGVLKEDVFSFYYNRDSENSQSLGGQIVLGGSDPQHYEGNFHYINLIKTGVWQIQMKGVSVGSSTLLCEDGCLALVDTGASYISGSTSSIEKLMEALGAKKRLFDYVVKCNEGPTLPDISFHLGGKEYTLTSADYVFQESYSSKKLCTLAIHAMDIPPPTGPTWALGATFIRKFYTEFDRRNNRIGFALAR
Method in brief: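 Purified human renin, assayed at pH 6.0 by a procedure from earlier work.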

Renin [2] = biological target: T1, Renin; assay: In vitro potency against human plasma renin at pH 7.4; type: cell-free
Method in brief: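 Renin in human plasma, assayed at pH 7.4 by a procedure from earlier work.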

[3] = Half life of the compound
Renin (Homo sapiens) = biological target: T2, Renin (Homo sapiens) (UniProt P00797); assay: In vitro potency to inhibit human plasma renin at a pH of 7.4 and at 1*10e-6 M concentration; type: cell-free
T2 sequence (whole entry): T1 sequence (P00797 whole entry)

IC50 (Renin [1]) [nM] | IC50 (Renin [2]) [nM] | half-life [3] [h] | inhibition (Renin (Homo sapiens)) [%] | SMILES
0.36 | 8.3 | – | – | CC(C)C[C@H](O)[C@H](O)[C@H](CC1CCCCC1)NC(=O)[C@H](Cc1cscn1)NC(=O)[C@@H](CC(=O)N1CCOCC1)Cc1ccccc1
44 | – | – | – | CC(C)C[C@H]1[C@H](C(=O)N[C@@H](Cc2cscn2)C(=O)N[C@@H](CC2CCCCC2)[C@@H](O)[C@@H](O)CC(C)C)[C@H]1C(=O)N1CCOCC1
120 | – | – | – | CC(C)C[C@H](O)[C@H](O)[C@H](CC1CCCCC1)NC(=O)[C@H](Cc1cscn1)NC(=O)[C@@H]1[C@@H](C(=O)N2CCOCC2)[C@H]1c1ccccc1
92 | – | – | – | CC[C@@H]1[C@H](C(=O)N[C@@H](Cc2cscn2)C(=O)N[C@@H](CC2CCCCC2)[C@@H](O)[C@@H](O)CC(C)C)[C@H]1C(=O)N1CCOCC1
10 | 230 | – | – | CC[C@@H]1[C@@H](C(=O)N[C@@H](Cc2cscn2)C(=O)N[C@@H](CC2CCCCC2)[C@@H](O)[C@@H](O)CC(C)C)[C@@H]1C(=O)N1CCOCC1
10 | 370 | – | – | CC(C)C[C@H](O)[C@H](O)[C@H](CC1CCCCC1)NC(=O)[C@H](Cc1cscn1)NC(=O)[C@H]1[C@H](Cc2ccccc2)[C@@H]1C(=O)N1CCOCC1
120 | – | – | – | CC(C)C[C@H](O)[C@H](O)[C@H](CC1CCCCC1)NC(=O)[C@H](Cc1cscn1)NC(=O)[C@@H]1[C@@H](C(=O)N2CCOCC2)[C@@H]1c1ccccc1
1.1 | 810 | – | – | CC(C)C[C@H](O)[C@H](O)[C@H](CC1CCCCC1)NC(=O)[C@H](Cc1cscn1)NC(=O)C1[C@@H](c2ccccc2)[C@H]1c1ccccc1 (stereo not given in full)
16 | 610 | – | – | CC[C@H]1[C@@H](C(=O)N[C@@H](Cc2cscn2)C(=O)N[C@@H](CC2CCCCC2)[C@@H](O)[C@@H](O)CC(C)C)[C@@H]1C(=O)N1CCOCC1
200 | – | – | – | CC(C)C[C@H](O)[C@H](O)[C@H](CC1CCCCC1)NC(=O)[C@H](Cc1cscn1)NC(=O)[C@H]1[C@H](C(=O)N2CCOCC2)[C@H]1c1ccccc1
0.47 | 54 | – | – | CC(C)C[C@H](O)[C@H](O)[C@H](CC1CCCCC1)NC(=O)[C@H](Cc1cscn1)NC(=O)C(Cc1ccccc1)Cc1ccccc1
2.4 | 300 | – | – | CCOC(=O)N[C@@H](Cc1ccc(I)cc1)C(=O)N[C@@H](CC(C)C)C(=O)N[C@@H](CC1CCCCC1)[C@@H](O)[C@@H](O)CC(C)C
0.7 | 20 | > 5 | – | CC(C)C[C@H](O)[C@H](O)[C@H](CC1CCCCC1)NC(=O)[C@H](Cc1cscn1)NC(=O)[C@H]1[C@H](C(=O)N2CCOCC2)[C@@H]1c1ccccc1
2.1 | 41 | – | – | CC(C)C[C@@H]1[C@@H](C(=O)N[C@@H](Cc2cscn2)C(=O)N[C@@H](CC2CCCCC2)[C@@H](O)[C@@H](O)CC(C)C)[C@@H]1C(=O)N1CCOCC1
33 | – | – | – | CC(C)C[C@@H]1[C@H](C(=O)N[C@@H](Cc2cscn2)C(=O)N[C@@H](CC2CCCCC2)[C@@H](O)[C@@H](O)CC(C)C)[C@H]1C(=O)N1CCOCC1
19 | > 1000 | – | 46 | CC(C)C[C@H]1[C@@H](C(=O)N[C@@H](Cc2cscn2)C(=O)N[C@@H](CC2CCCCC2)[C@@H](O)[C@@H](O)CC(C)C)[C@@H]1C(=O)N1CCOCC1
200 | – | – | – | CC[C@H]1[C@H](C(=O)N[C@@H](Cc2cscn2)C(=O)N[C@@H](CC2CCCCC2)[C@@H](O)[C@@H](O)CC(C)C)[C@H]1C(=O)N1CCOCC1
25 | > 1000 | – | 30 | CC(C)C[C@H](O)[C@H](O)[C@H](CC1CCCCC1)NC(=O)[C@H](Cc1cscn1)NC(=O)[C@@H]1[C@@H](Cc2ccccc2)[C@H]1C(=O)N1CCOCC1
120 | – | – | – | CC(C)C[C@H](O)[C@H](O)[C@H](CC1CCCCC1)NC(=O)[C@H](Cc1cscn1)NC(=O)[C@@H]1[C@H](Cc2ccccc2)[C@H]1C(=O)N1CCOCC1
150 | – | – | – | CC(C)C[C@H](O)[C@H](O)[C@H](CC1CCCCC1)NC(=O)[C@H](Cc1cscn1)NC(=O)[C@H](CC(=O)N1CCOCC1)Cc1ccccc1
27 | – | – | – | CC(C)C[C@H](O)[C@H](O)[C@H](CC1CCCCC1)NC(=O)[C@H](Cc1cscn1)NC(=O)[C@H]1[C@@H](Cc2ccccc2)[C@@H]1C(=O)N1CCOCC1
